# Source: PubChem (several laboratories)
# Runt-CBFb FRET: Runt domain-CBFb interaction inhibition; Q01196+Q13951; Cerulean-Runt/Venus-CBFb FRET ratio 530/480, 1 h; inhibition, % at 20 µM; actives 0.46% (n = 220,000); AID 1496;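 active means inhibition over about 50% at 20 µM in the single-dose screen, limit read from the data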;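 further: 0% = DMSO wells and 100% = excess unlabeled CBFb competitor control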
#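 Assay system: Cerulean-tagged RUNX1 Runt domain (FRET donor) fusion protein / Amount: 100 nM each of Venus-CBFb and Cerulean-Runt domain / Medium: Tris buffer pH 7.5 with salts and BSA / Also added: Venus-CBFb 100 nM / Schedule: 1 h complex formation plus 1 h compound treatment, room temperature / Signal: FRET fluorescence / Read-out: loss of energy transfer signal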
# RanGTP-Impb inh: disruptors of Ran-importin-beta complex formation – biochemical, FRET, CFP-Ran, YFP-importin-beta, homogeneous, primary screen; actives 1.1% (n = 300,000); AID 2216; inhibition, % (no concentration beside the values); cell-free CFP-Ran/YFP-importin-beta FRET ratio;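 active means more than half of the replicate wells show a fall in the fluorescence ratio signal beyond about 16%, limit read from the data, passing the limit was not always enough; inconclusive means exactly half of the replicate wells pass the set limit; inactive means fewer than half of replicates pass the limit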;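 further: 0% = DMSO wells and 100% = Ran loaded with GDP instead of GTP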
# LANA-H2A inh: blocks KSHV LANA binding to histone H2A/H2B. inhibition, % (no concentration beside the values). Q9QR71. AID 2629. actives 0.6% (n = 320,000). cell-free LANA-H2A/H2B peptide, fluorescence polarization; in the data active means inhibition mostly above about 10%, no sharp cut-off; inactive means mostly below about 6.7%
# HDAC3 inhib: blocks human histone deacetylase 3; O15379; inhibition, % at 8.3 µM; actives 0.15% (n = 320,000); recombinant HDAC3, fluorogenic peptide/trypsin coupled, fluorescence; AID 2718; in the data active means inhibition above about 26%, passing the limit was not always enough; inconclusive means no clear call, values can overlap the other calls
# Target sequence (O15379 whole entry, looked up): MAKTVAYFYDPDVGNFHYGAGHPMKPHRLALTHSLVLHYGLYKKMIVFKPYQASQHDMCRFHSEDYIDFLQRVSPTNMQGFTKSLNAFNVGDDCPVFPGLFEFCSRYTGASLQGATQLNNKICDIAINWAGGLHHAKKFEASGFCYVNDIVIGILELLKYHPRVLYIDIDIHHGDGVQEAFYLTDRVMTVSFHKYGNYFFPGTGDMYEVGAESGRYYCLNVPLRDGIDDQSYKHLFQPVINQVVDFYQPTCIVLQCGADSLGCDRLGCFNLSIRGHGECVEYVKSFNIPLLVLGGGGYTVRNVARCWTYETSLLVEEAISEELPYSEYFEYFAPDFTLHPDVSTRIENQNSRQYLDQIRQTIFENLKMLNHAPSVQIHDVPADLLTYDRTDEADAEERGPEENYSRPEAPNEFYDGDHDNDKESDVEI
# CaV13 FRET inh: Disruptors of the CACNA1D IQ motif to Ca2+-dependent inactivation inhibitor domain association, primary screening, Förster resonance energy transfer in intact living … | inhibition, % at 12.3 µM | AID 743397 | actives 0.098% (n = 340,000) | HEK cells, CFP/YFP FRET ICDI-IQ, plate reader, 10 min; percent FRET-ratio fall versus neutral wells;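 active means mean replicate inhibition of at least 30% and at least 1% of replicates passing that level; inconclusive means only one of the two criteria is met; inactive means neither criterion is met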;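 further: 0% = median of the neutral control wells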
# Runt-SMMHC FRET: Runt domain-CBFb-SMMHC interaction inhibition; Cerulean-Runt/Venus-CBFb-SMMHC FRET ratio 530/480, 1 h; Q01196+Q13951; AID 1434; inhibition, % at 20 µM; actives 0.74% (n = 220,000);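 active means mean inhibition across duplicate retests at 20 µM reaching about 50%, limit read from the data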;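 further: 0% = DMSO wells and 100% = wells with excess untagged CBFb-SMMHC; inhibitors lower the FRET ratio by blocking Runt binding to CBFb-SMMHC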
# Active calls of the source: *; i = inactive; ? = inconclusive; . = not tested or not shown; + = active, no number. A selection: hits, their analogues and other compounds. The true share with any hit is near 1.9%.
SMILES,Runt-CBFb FRET,RanGTP-Impb inh,LANA-H2A inh,HDAC3 inhib,CaV13 FRET inh,Runt-SMMHC FRET
NC(=O)c1nsc(C(=O)N(Cc2ccc(F)cc2)C(C(=O)NC2CCCC2)c2ccco2)c1N (stereo not given),.,5,3,-7,-3,.
COc1ccc(CNC(=O)COc2ccc([N+](=O)[O-])cc2)cc1,0,37*,-3,-8,-4,-2
CN(C)CCCNC(=O)C(=O)Nc1ccc2c(c1)N(S(=O)(=O)c1cccs1)CCC2,.,0,2,-1,-6,.
O=C(CN1CCN(c2ccccc2)CC1)Nc1ccccc1C(F)(F)F,80*,1,6,15,-2,-4
O=C(CN(Cc1ccccc1Cl)C(=O)c1ccc(CN2CCOCC2)o1)NCc1ccccc1,0,3,-4,4,-3,0
COc1ccccc1/C=C/C(=O)NC(=S)Nc1ccccn1,.,0,8.0*,5,-6,.
Cc1cc(-c2ccc(C)c(S(=O)(=O)N3CCN(C(=O)c4ccco4)CC3)c2)on1,.,3,0,1,-5,.
O=C(O/N=C1\CCS(=O)(=O)c2sccc21)C1CC1,0,101*,-6,2,-2,2
CC1C2(C)OCC(C#N)(C(=N)O2)C1(C#N)C#N (stereo not given),21,7,0,-6,.,51*
CCOc1ccc2oc(C(=O)NCC3CCCO3)c(C)c2c1 (stereo not given),.,0,-2,-11,-3,.
Cc1ccc(/C=N/c2sc(Cc3ccccc3)c(C)c2C(N)=O)o1,10,1,2,13,-3,0
COc1ccc(C(C)(C)C)cc1NC(=O)CCCN1C(=O)CN(C)C1=O,.,.,.,.,-6,.
Cc1onc(-c2ccccc2)c1C(=O)Nc1sc2c(c1C(N)=O)CCC2,-1,51*,0,6,-3,-4
CC(C)N(C)CCOC(=O)/C=C/c1ccccc1,-2,-3,+,9,-6,4
COc1ccc(CNC(=O)[C@@H](NC(=O)C2CCN(S(=O)(=O)c3ccccc3)CC2)C(C)C)cc1,.,2,0,-1,-3,.
Cc1ccc(S(=O)(=O)NCC(=O)OCC(=O)Nc2ccc3c(c2)OCCO3)cc1,.,.,19*,-3,-6,.
CC(C)=CCC/C(C)=C/CC/C(C)=N/O,2,2,12*,6,-4,-3
CN1CCc2nc(NC(=O)c3cccc(OC(F)F)c3)sc2C1,23,19*,2,2,-7,69*
O=C(CCNS(=O)(=O)c1ccccc1)OCc1nc2ccsc2c(=O)[nH]1,.,-9,6,-3,-6,.
CC1(C)Cc2c(sc3nc(C4CCCCC4)n(N)c(=O)c23)CO1,1,5,-13,-3,-4,2
COc1cc(C2C(C#N)=C(N)Oc3cc4c(cc32)OCO4)cc(OC)c1OC (stereo not given),8,5,-1,-2,-7,5
COc1cccc(CNC(=S)NC2CCCC2)c1,-1,0,-4,1,-3,1
COc1ccc(Cc2nnc(Nc3ccc(C)cc3C)[nH]c2=O)cc1,-1,-1,-1,3,-4,0
COc1ccc(C(C)(C)C)cc1NC(=O)CCc1c(C)noc1C,.,.,30*,0,-13,.
Cc1c(N)cccc1[N+](=O)[O-],.,.,-7,-2,.,.
SMILES,Runt-CBFb FRET,RanGTP-Impb inh,LANA-H2A inh,HDAC3 inhib,CaV13 FRET inh,Runt-SMMHC FRET
CCOC(=O)COc1c(Cl)cc(/C=C2\N=C(C)OC2=O)cc1OC,.,?,2,66*,-3,.
CCOc1ccc(/C=N/NC(=O)C(=O)N2CCCCCC2)c2ccccc12,.,-3,.,.,-2,.
CCC(C)(C)n1nnnc1C(c1cc2cccc(C)c2[nH]c1=O)N1CCN(C(=O)c2ccco2)CC1 (stereo not given),-18,17*,-6,5,-3,-131
CCc1noc(C)c1C(=O)NNC(=O)c1ccccc1,.,.,97*,-3,-5,.
COc1ccc(CNC(=O)C(=O)NCC2CCCN2S(=O)(=O)c2cccs2)cc1 (stereo not given),.,6,-5,-3,-6,.
CC(=O)N1c2ccccc2[C@@H](C)[C@@H]1C,.,.,-12,-2,-6,.
COc1ccc(S(=O)(=O)N2CCCC2CNC(=O)C(=O)NCc2ccccc2)cc1 (stereo not given),.,0,-9,0,-6,.
CCCC(=O)Nc1nn(C)c2nc3c(C)cccc3cc12,20,31*,-3,6,.,39
CN1C(=O)C(O)(CC(=O)c2cccnc2)c2ccccc21 (stereo not given),-2,1,5,6,-4,-5
CCn1nc(NC(=O)c2ccncc2)c2cc3cc(C)ccc3nc21,8,12,4,0,.,22
Cc1[nH]c2ccccc2c1CCCO,9,18*,0,0,-5,84
COc1cc2c(cc1OC)CN(CC(O)c1ccccc1)CC2 (stereo not given),.,27*,-1,-23,-3,.
CCCN1C=CC(=CC=C(C#N)C#N)C=C1,-14,34*,-28,?,-4,-30
Cn1ncc(Cl)c1C(=O)N1CCN(S(=O)(=O)c2ccc(F)cc2)CC1,.,?,-10,-4,-7,.
COc1ccc(C2C3=C(CC(C)(C)CC3=O)Nc3c2c(=O)[nH]c(=O)n3Cc2ccccc2)cc1 (stereo not given),102*,84*,2,4,2,40
CC(C)(C)NS(=O)(=O)c1ccc(NC(=O)C(Sc2ccccc2)c2ccccc2)cc1 (stereo not given),-1,-3,2,29*,-5,0
NS(=O)(=O)c1ccc(N/N=C/c2ccc(O)c(O)c2O)c([N+](=O)[O-])c1,43,.,.,.,-7,65*
CN(CCOC(=O)/C=C/c1ccccc1)C(C)(C)C,-2,4,1,-1,-5,2
Cc1ccc(-c2cc(-c3ccccc3)nc(NN)n2)cc1,.,4,0,6,-2,.
CCN(CC)C(=O)N1CCN(S(=O)(=O)c2ccccc2)CC1,1,-11,4,-2,-5,1
CCN(CC)S(=O)(=O)c1ccc(C(=O)OCCN2C(=O)c3cccc4c(N5CCOCC5)ccc(c34)C2=O)cc1,-308,i,27*,-1,-5,-193
CCc1c(C)c(C#N)c2nc3ccccc3n2c1N(C)C,9,.,2,-2,.,18
CCn1nc(NC(=O)CC(C)C)c2cc3cccc(C)c3nc21,.,?,0,-5,-3,.
O=C(N/N=C1/CCSC1)c1cccc([N+](=O)[O-])c1,0,4,2,0,-5,2
Cc1cc(C)n(-c2nc3ccccc3nc2Nc2ccc3[nH]c(=O)[nH]c3c2)n1,-3,32*,-3,-11,-10,-8
Cc1ccc(C2=N/C(=C\N(C)C)C(=O)O2)cc1,0,17*,-6,7,-3,-1
O=C(Nc1cccc(N2C(=O)C=CC2=O)c1)c1cccs1,.,1,.,.,-6,.
